According to ChEMBL document CHEMBL1145160, “Neoclerodane diterpenes as a novel scaffold for mu opioid receptor ligands” (J Med Chem, 2005):
The source made the active and inactive calls. The rule behind the calls is not given here.

What was measured:
[1] = molecular target: Opioid receptors; mu & kappa (Homo sapiens) (UniProt P41145+P35372); assay: Relative affinity for human opioid receptor mu1 and kappa1; format: protein assay
[2] = molecular target: Opioid receptors; delta & kappa (Homo sapiens) (UniProt P41145+P41143); assay: Relative affinity for human opioid receptor delta1 and kappa1; format: protein assay
[3] = molecular target: T1, Delta-type opioid receptor (Homo sapiens, UniProt P41143); assay: Inhibition of [125I]- IOXY binding to human Opioid receptor delta1
Mu-type opioid receptor [4] = molecular target: T2, Mu-type opioid receptor (Homo sapiens, UniProt P35372); assay: Inhibition of [125I]- IOXY binding to human Opioid receptor mu1
[5] = molecular target: T3, Kappa-type opioid receptor (Homo sapiens, UniProt P41145); assay: Stimulation of [35S]GTP-gamma-S, binding to Opioid receptor kappa1 expressed in CHO cells; format: functional, cell-based
Outline: (§1)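 Membranes from CHO cells stably transfected with DNA for the human μ, δ or κ opioid receptor; agonist-stimulated [35S]GTPγS binding measured; potency given as EC50 ± SD, efficacy as Emax.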

[6] = molecular target: T3, Kappa-type opioid receptor; assay: Stimulatory effect on [35S]GTP gammaS binding to Opioid receptor kappa1 expressed in CHO cells compared to 500 nM U50,488; format: functional, cell-based; outline: as §1
Mu-type opioid receptor [7] = molecular target: T2, Mu-type opioid receptor; assay: Stimulatory effect on [35S]-GTP gammaS binding to Opioid receptor mu1 expressed in CHO cells compared to 10 uM DAMGO; format: cell-based; outline: as §1
Mu-type opioid receptor [8] = molecular target: T2, Mu-type opioid receptor; assay: Stimulation of [35S]GTP-gamma-S, binding to Opioid receptor mu1 expressed in CHO cells; format: functional, cell-based; outline: as §1
[9] = molecular target: T3, Kappa-type opioid receptor; assay: Inhibition of [125I]- IOXY binding to human Opioid receptor kappa1
Mus musculus [10] = assay: In vivo opioid receptor activity in mouse hot plate assay
Mu-type opioid receptor [11] = molecular target: T2, Mu-type opioid receptor; assay: Stimulation of [35S]GTP-gamma-S, binding to Opioid receptor mu1 expressed in CHO cells; ND = Not determined; format: functional, cell-based; outline: as §1
[12] = molecular target: T1, Delta-type opioid receptor; assay: Stimulation of [35S]-GTP gammaS binding to Opioid receptor delta 1 expressed in CHO cells; ND = Not determined; format: functional, cell-based; outline: as §1
Mus musculus [13] = assay: In vivo antinociceptive activity against opioid receptor in mouse hot plate […] assay; No inhibition (inactive at 30 uM); format: functional, organism-based
Mus musculus [14] = assay: In vivo opioid receptor activity in mouse tail flick assay; format: functional
Mus musculus [15] = assay: In vivo opioid receptor activity in mouse p-phenylquinone writhing assay; format: functional
Mus musculus [16] = assay: In vivo antinociceptive activity against opioid receptor in mouse p-phenylquinone writhing test; No inhibition (inactive at 1 uM); format: functional, organism-based
Mu-type opioid receptor [17] = molecular target: T2, Mu-type opioid receptor; assay: Stimulatory effect on [35S]-GTP gammaS binding to Opioid receptor mu1 expressed in CHO cells compared to 10 uM DAMGO; ND = Not determined; format: cell-based; outline: as §1

T3 sequence (P41145 whole entry): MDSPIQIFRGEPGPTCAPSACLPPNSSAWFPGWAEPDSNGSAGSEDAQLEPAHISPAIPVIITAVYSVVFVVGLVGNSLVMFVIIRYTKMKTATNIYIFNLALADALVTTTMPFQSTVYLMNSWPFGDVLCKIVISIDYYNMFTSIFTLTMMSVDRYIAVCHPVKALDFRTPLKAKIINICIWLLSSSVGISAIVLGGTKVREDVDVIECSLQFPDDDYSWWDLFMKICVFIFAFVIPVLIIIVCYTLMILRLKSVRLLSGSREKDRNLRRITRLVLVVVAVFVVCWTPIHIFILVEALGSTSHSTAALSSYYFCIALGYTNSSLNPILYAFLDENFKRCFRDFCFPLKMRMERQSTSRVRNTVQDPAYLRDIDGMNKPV
Opioid receptors; mu & kappa (Homo sapiens), sequence (P35372 whole entry, looked up): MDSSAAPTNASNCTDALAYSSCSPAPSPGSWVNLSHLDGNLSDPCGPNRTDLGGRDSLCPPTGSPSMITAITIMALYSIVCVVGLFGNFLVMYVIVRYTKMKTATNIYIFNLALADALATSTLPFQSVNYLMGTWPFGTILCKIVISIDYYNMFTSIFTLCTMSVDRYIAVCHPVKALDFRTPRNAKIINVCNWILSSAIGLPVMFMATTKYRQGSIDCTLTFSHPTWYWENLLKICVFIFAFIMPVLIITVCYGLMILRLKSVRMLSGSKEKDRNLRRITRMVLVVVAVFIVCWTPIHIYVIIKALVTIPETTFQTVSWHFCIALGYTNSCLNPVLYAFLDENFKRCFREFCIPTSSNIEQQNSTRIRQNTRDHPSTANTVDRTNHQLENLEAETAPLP
Opioid receptors; mu & kappa (Homo sapiens), sequence (P41145 whole entry, looked up): as the sequence (P41145 whole entry) above
T2 sequence (P35372 whole entry): as the sequence (P35372 whole entry, looked up) above
Opioid receptors; delta & kappa (Homo sapiens), sequence (P41143 whole entry, looked up): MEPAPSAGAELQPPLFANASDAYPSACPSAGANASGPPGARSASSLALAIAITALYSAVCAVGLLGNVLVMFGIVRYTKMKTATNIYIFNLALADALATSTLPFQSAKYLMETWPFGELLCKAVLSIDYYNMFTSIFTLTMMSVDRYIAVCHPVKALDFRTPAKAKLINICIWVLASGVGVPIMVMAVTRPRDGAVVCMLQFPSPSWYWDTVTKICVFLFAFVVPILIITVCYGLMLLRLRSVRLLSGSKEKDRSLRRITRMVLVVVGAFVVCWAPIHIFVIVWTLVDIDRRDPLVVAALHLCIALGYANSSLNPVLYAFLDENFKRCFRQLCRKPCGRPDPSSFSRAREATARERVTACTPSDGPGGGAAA
Opioid receptors; delta & kappa (Homo sapiens), sequence (P41145 whole entry, looked up): as the sequence (P41145 whole entry) above
T1 sequence (P41143 whole entry): as the sequence (P41143 whole entry, looked up) above

Row | Compound | Selectivity [1] | Selectivity [2] | Ki [3] [µM] | Ki (Mu-type opioid receptor [4]) [µM] | EC50 [5] [µM] | Emax [6] [%] | further results
1 | COC(=O)[C@@H]1C[C@H](O[Si](C)(C)C)C(=O)[C@H]2[C@@]1(C)CC[C@H]1C(=O)O[C@H](c3ccoc3)C[C@]21C | > 7 | > 7 | > 10 | > 10 | – | – | –
2 | COC(=O)[C@@H]1C[C@H](OS(C)(=O)=O)C(=O)[C@H]2[C@@]1(C)CC[C@H]1C(=O)O[C@H](c3ccoc3)C[C@]21C | – | – | > 10 | – | 0.03 | 112 | –
3 | COC(=O)[C@@H]1C[C@H](OC(=O)c2ccccc2)C(=O)[C@H]2[C@@]1(C)CC[C@H]1C(=O)O[C@H](c3ccoc3)C[C@]21C [HERKINORIN] | 0.13 | 12 | 1.17 | – | 1.32 | 140 | Emax (Mu-type opioid receptor [7]): 130%; EC50 (Mu-type opioid receptor [8]): 0.5 µM
4 | C=CCNC(=O)O[C@H]1C[C@@H](C(=O)OC)[C@]2(C)CC[C@H]3C(=O)O[C@H](c4ccoc4)C[C@]3(C)[C@H]2C1=O | 5 | 55 | 6.46 | 0.64 | – | – | –
5 | COC(=O)[C@@H]1C[C@H](OC(=N)C(Cl)(Cl)Cl)C(=O)[C@H]2[C@@]1(C)CC[C@H]1C(=O)O[C@H](c3ccoc3)C[C@]21C | > 150 | 95 | – | > 10 | – | – | –
6 | COC(=O)[C@@H]1C[C@H](O)[C@H](O)[C@H]2[C@@]1(C)CC[C@H]1C(=O)O[C@H](c3ccoc3)C[C@]21C | 2 | > 3 | > 10 | 5.74 | – | – | Ki [9]: 3.19 µM
7 | COC(=O)C(=O)O[C@H]1C[C@@H](C(=O)OC)[C@]2(C)CC[C@H]3C(=O)O[C@H](c4ccoc4)C[C@]3(C)[C@H]2C1=O | > 30 | > 30 | > 10 | > 10 | – | – | –
8 | CN1CC[C@]23c4c5ccc(O)c4O[C@H]2[C@@H](O)C=C[C@H]3[C@H]1C5 [MORPHINE] | – | – | – | – | – | – | ED50 (Mus musculus [10]): 0.8 mg/kg
9 | COC(=O)[C@@H]1C[C@H](O)[C@H](O)[C@@H]2[C@@]3(C)C[C@@H](c4ccoc4)OC(=O)[C@H]3CC[C@]21C | – | – | > 10 | > 10 | – | – | Ki [9]: > 10 µM
10 | C=C(C)C(=O)O[C@H]1C[C@@H](C(=O)OC)[C@]2(C)CC[C@H]3C(=O)O[C@H](c4ccoc4)C[C@]3(C)[C@H]2C1=O | 7 | 210 | 8.88 | 0.26 | – | – | –
11 | COC(=O)[C@@H]1C[C@H](OC(=O)Nc2ccccc2)C(=O)[C@H]2[C@@]1(C)CC[C@H]1C(=O)O[C@H](c3ccoc3)C[C@]21C | 0.2 | 2 | – | – | 0.48 | 100 | Emax (Mu-type opioid receptor [7]): 92%; EC50 (Mu-type opioid receptor [11]): 0.59 µM; EC50 [12]: 2.53 µM
12 | CCC(=O)O[C@H]1C[C@@H](C(=O)OC)[C@]2(C)CC[C@H]3C(=O)O[C@H](c4ccoc4)C[C@]3(C)[C@H]2C1=O | – | 2730 | 6.69 | > 1 | 0.14 | 110 | –
13 | COC(=O)[C@@H]1C[C@H](OC(C)=O)C(=O)[C@H]2[C@@]1(C)CC[C@H]1C(=O)O[C@H](c3ccoc3)C[C@]21C [SALVINORIN A] | – | – | – | – | – | – | inhibition (Mus musculus [13]): inactive; ED50 (Mus musculus [14]): 1.98 mg/kg; ED50 (Mus musculus [15]): 0.59 mg/kg; inhibition (Mus musculus [16]): inactive
14 | COC(=O)[C@@H]1C[C@H](OC(=O)c2cccnc2)C(=O)[C@H]2[C@@]1(C)CC[C@H]1C(=O)O[C@H](c3ccoc3)C[C@]21C | 0.04 | 3 | 4.82 | – | 5.74 | 76 | Emax (Mu-type opioid receptor [17]): 110%; EC50 (Mu-type opioid receptor [11]): 2.1 µM
15 | COC(=O)[C@@H]1C[C@H](OC(=O)C(C)C)C(=O)[C@H]2[C@@]1(C)CC[C@H]1C(=O)O[C@H](c3ccoc3)C[C@]21C | 196 | – | > 10 | 2.98 | 0.36 | 105 | –
16 | COC(=O)[C@@H]1C[C@H](OC(C)=O)[C@H](OC(C)=O)[C@H]2[C@@]1(C)CC[C@H]1C(=O)O[C@H](c3ccoc3)C[C@]21C | > 15 | > 15 | > 10 | > 10 | – | – | –
